Published values of several laboratories.
Cell line: HEK293
Effect on: cell growth or viability

For `CCCc1ccc(OCCCCCN2CCCCCC2)cc1`, the IC50 was 33.3 µM (48 h).
`COc1cccc2c1C(=O)c1c(O)c3c(c(O)c1C2=O)C[C@@](O)(C(=O)CO)C[C@@H]3O[C@H]1C[C@H](N)[C@H](O)[C@H](C)O1` has an IC50 of greater than 40 µM (MTT; 24 h).
The IC50 of `Cc1c(C)c2c(O)cc(O)cc2oc1=O` is reported as greater than 20 µM (MTT; 36 h).
The IC50 of `Cc1nc2ccccc2c(O)c1-c1ccc(Cl)cc1` is reported as greater than 10 µM.
For `CC(=O)Oc1ccc2oc(=O)cc(CSC(C)=O)c2c1`, the IC50 was greater than 20 µM (MTT; 36 h).
With `C[C@@H](O)C(=O)CCCCC[C@@H]1NC(=O)[C@H]2CCCN2C(=O)[C@H](Cc2ccccc2)NC(=O)C(C)(C)NC1=O` the IC50 was 0.04 µM (XTT).
`CCCCCCCCc1c(C)[nH]c(C)c(C#N)c1=O` has an IC50 of greater than 10 µM.
For `CC(=O)SCc1cc(=O)oc2ccc(O)cc12`, the IC50 was greater than 20 µM (MTT; 36 h).
`C[C@@H](O)C(=O)CCCCCCC(=O)Nc1ccccc1` gave an IC50 of 35.6 µM (XTT).
The IC50 of `c1ccc2c(OCCCCCCN3CCCCCC3)cccc2c1` is reported as 11.8 µM (48 h).
With `O=C(c1cc(-c2cccs2)[nH]n1)N1CCN(S(=O)(=O)c2ccc(Cl)s2)CC1` the IC50 was greater than 10 µM.
For `O=c1cc(CCl)c2cc(O)ccc2o1`, the IC50 was greater than 20 µM (MTT; 36 h).
`CC(=O)O[C@H](C)C(=O)CCCCC[C@@H]1NC(=O)[C@H]2CCCN2C(=O)[C@H](Cc2ccccc2)NC(=O)C(C)(C)NC1=O` gave an IC50 of 0.006 µM (XTT).
With `Cc1[nH]c(C)c(-c2ccc(C(=O)c3ccc(Cl)cc3)cc2)c(=O)c1Br` the IC50 was greater than 10 µM.
